Results from ChEMBL document CHEMBL1122634 (J Med Chem, 1984).

Legend:
Rattus norvegicus [1] = assay: In vivo adrenals distribution of [11C]-labeled compound in Fisher rat 10 min after injection via caudal vein along with 18 ug of unlabeled estradiol.; assay type: ADME, organism-based, Adrenal gland; settings: iv
In short: (§1)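 Immature female Fisher rats, 3-4 weeks old, about 50 g. Tracer was HPLC-purified, dried, redissolved in ethanol and diluted in saline. […] Animals were killed by cardiac puncture at 10 min and tissues counted. Values are % injected dose/g normalized to 100 g body weight, mean ± SD of five rats. Rats were paired (with/without carrier) and compared by paired Student's t test.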

Rattus norvegicus [2] = assay: In vivo adrenals distribution of [11C]-labeled compound in Fisher rat 10 min after injection via caudal vein.; assay type: ADME, organism-based, Adrenal gland; settings: iv; in short: as §1
Rattus norvegicus [3] = species: Rattus norvegicus; assay: (§2) Tissue to blood ratio 10 min after injection of compound; assay type: functional
In short: (§3)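 Immature female Fisher rats, about 50 g. […] Rats were killed at 10 min and tissue and blood radioactivity counted. Results are tissue-to-blood ratios, mean ± SD of five rats, compared between paired animals by paired Student's t test (p < 0.05 significant).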

Rattus norvegicus [4] = assay: In vivo lung distribution of [11C]-labeled compound in Fisher rat 10 min after injection via caudal vein along with 18 ug of unlabeled estradiol.; assay type: ADME, organism-based; settings: iv; in short: as §1
Rattus norvegicus [5] = assay: In vivo liver distribution of [11C]-labeled compound in Fisher rat 10 min after injection via caudal vein along with 18 ug of unlabeled estradiol.; assay type: ADME, organism-based; settings: iv; in short: as §1
Rattus norvegicus [6] = assay: In vivo lung distribution of [11C]-labeled compound in Fisher rat 10 min after injection via caudal vein.; assay type: ADME, organism-based; settings: iv; in short: as §1
Rattus norvegicus [7] = species: Rattus norvegicus; assay: as §2; assay type: functional; in short: as §3; remark: listed apart in the source
Rattus norvegicus [8] = species: Rattus norvegicus; assay: as §2; assay type: functional; in short: as §3; remark: listed apart in the source
Rattus norvegicus [9] = species: Rattus norvegicus; assay: (§4) Tissue to blood ratio 10 min after injection of compound & Estradiol; assay type: functional; in short: as §3
Rattus norvegicus [10] = species: Rattus norvegicus; assay: as §4; assay type: functional; in short: as §3; remark: listed apart in the source
Rattus norvegicus [11] = assay: In vivo blood distribution of [11C]-labeled compound in Fisher rat 10 min after injection via caudal vein along with 18 ug of unlabeled estradiol.; assay type: ADME, organism-based; settings: iv; in short: as §1
Rattus norvegicus [12] = assay: In vivo blood distribution of [11C]-labeled compound in Fisher rat 10 min after injection via caudal vein.; assay type: ADME, organism-based; settings: iv; in short: as §1
Rattus norvegicus [13] = assay: In vivo uterus distribution of [11C]-labeled compound in Fisher rat 10 min after injection via caudal vein along with 18 ug of unlabeled estradiol.; assay type: ADME, organism-based; settings: iv; in short: as §1
Rattus norvegicus [14] = assay: In vivo uterus distribution of [11C]-labeled compound in Fisher rat 10 min after injection via caudal vein.; assay type: ADME, organism-based; settings: iv; in short: as §1
Rattus norvegicus [15] = species: Rattus norvegicus; assay: as §2; assay type: functional; in short: as §3; remark: listed apart in the source
Rattus norvegicus [16] = assay: In vivo muscle distribution of [11C]-labeled compound in Fisher rat 10 min after injection via caudal vein along with 18 ug of unlabeled estradiol.; assay type: ADME, organism-based, Muscle tissue; settings: iv; in short: as §1
Rattus norvegicus [17] = species: Rattus norvegicus; assay: as §2; assay type: functional; in short: as §3; remark: listed apart in the source
Rattus norvegicus [18] = assay: In vivo muscle distribution of [11C]-labeled compound in Fisher rat 10 min after injection via caudal vein.; assay type: ADME, organism-based, Muscle tissue; settings: iv; in short: as §1
Rattus norvegicus [19] = species: Rattus norvegicus; assay: as §4; assay type: functional; in short: as §3; remark: listed apart in the source
Rattus norvegicus [20] = species: Rattus norvegicus; assay: as §4; assay type: functional; in short: as §3; remark: listed apart in the source
Rattus norvegicus [21] = species: Rattus norvegicus; assay: as §4; assay type: functional; in short: as §3; remark: listed apart in the source
Rattus norvegicus [22] = species: Rattus norvegicus; assay: as §4; assay type: functional; in short: as §3; remark: listed apart in the source
Rattus norvegicus [23] = species: Rattus norvegicus; assay: as §4; assay type: functional; in short: as §3; remark: listed apart in the source
Rattus norvegicus [24] = assay: In vivo spleen distribution of [11C]-labeled compound in Fisher rat 10 min after injection via caudal vein along with 18 ug of unlabeled estradiol.; assay type: ADME, organism-based; settings: iv; in short: as §1
Rattus norvegicus [25] = assay: In vivo spleen distribution of [11C]-labeled compound in Fisher rat 10 min after injection via caudal vein.; assay type: ADME, organism-based; settings: iv; in short: as §1
Rattus norvegicus [26] = species: Rattus norvegicus; assay: as §2; assay type: functional; in short: as §3; remark: listed apart in the source
Rattus norvegicus [27] = species: Rattus norvegicus; assay: as §4; assay type: functional; in short: as §3; remark: listed apart in the source
Rattus norvegicus [28] = assay: In vivo ovaries distribution of [11C]-labeled compound in Fisher rat 10 min after injection via caudal vein along with 18 ug of unlabeled estradiol.; assay type: ADME, organism-based, Female gonad; settings: iv; in short: as §1
Rattus norvegicus [29] = assay: In vivo ovaries distribution of [11C]-labeled compound in Fisher rat 10 min after injection via caudal vein.; assay type: ADME, organism-based, Female gonad; settings: iv; in short: as §1
Rattus norvegicus [30] = species: Rattus norvegicus; assay: as §2; assay type: functional; in short: as §3; remark: listed apart in the source
Rattus norvegicus [31] = assay: In vivo kidneys distribution of [11C]-labeled compound in Fisher rat 10 min after injection via caudal vein along with 18 ug of unlabeled estradiol.; assay type: ADME, organism-based, Kidney; settings: iv; in short: as §1
Rattus norvegicus [32] = assay: In vivo kidneys distribution of [11C]-labeled compound in Fisher rat 10 min after injection via caudal vein.; assay type: ADME, organism-based, Kidney; settings: iv; in short: as §1
Rattus norvegicus [33] = species: Rattus norvegicus; assay: as §2; assay type: functional; in short: as §3; remark: listed apart in the source
Rattus norvegicus [34] = assay: In vivo liver distribution of [11C]-labeled compound in Fisher rat 10 min after injection via caudal vein.; assay type: ADME, organism-based; settings: iv; in short: as §1
Rattus norvegicus [35] = species: Rattus norvegicus; assay: as §2; assay type: functional; in short: as §3; remark: listed apart in the source
Rattus norvegicus [36] = species: Rattus norvegicus; assay: as §4; assay type: functional; in short: as §3; remark: listed apart in the source
Rattus norvegicus [37] = species: Rattus norvegicus; assay: as §2; assay type: functional; in short: as §3; remark: listed apart in the source
Rattus norvegicus [38] = species: Rattus norvegicus; assay: as §4; assay type: functional; in short: as §3; remark: listed apart in the source
Rattus norvegicus [39] = species: Rattus norvegicus; assay: as §2; assay type: functional; in short: as §3; remark: listed apart in the source
Rattus norvegicus [40] = species: Rattus norvegicus; assay: as §4; assay type: functional; in short: as §3; remark: listed apart in the source
Rattus norvegicus [41] = species: Rattus norvegicus; assay: as §2; assay type: functional; in short: as §3; remark: listed apart in the source
Rattus norvegicus [42] = species: Rattus norvegicus; assay: as §4; assay type: functional; in short: as §3; remark: listed apart in the source
Rattus norvegicus [43] = species: Rattus norvegicus; assay: as §2; assay type: functional; in short: as §3; remark: listed apart in the source
Rattus norvegicus [44] = species: Rattus norvegicus; assay: as §4; assay type: functional; in short: as §3; remark: listed apart in the source
Rattus norvegicus [45] = species: Rattus norvegicus; assay: as §2; assay type: functional; in short: as §3; remark: listed apart in the source
Rattus norvegicus [46] = species: Rattus norvegicus; assay: as §4; assay type: functional; in short: as §3; remark: listed apart in the source
Rattus norvegicus [47] = species: Rattus norvegicus; assay: as §2; assay type: functional; in short: as §3; remark: listed apart in the source
Rattus norvegicus [48] = species: Rattus norvegicus; assay: as §4; assay type: functional; in short: as §3; remark: listed apart in the source

Structure (SMILES) | Injected dose/g (Rattus norvegicus [1]) | Injected dose/g (Rattus norvegicus [2]) | Injected dose/g (Rattus norvegicus [4]) | Injected dose/g (Rattus norvegicus [5]) | Injected dose/g (Rattus norvegicus [6]) | Injected dose/g (Rattus norvegicus [11]) | Injected dose/g (Rattus norvegicus [12]) | Injected dose/g (Rattus norvegicus [13]) | Injected dose/g (Rattus norvegicus [14]) | Injected dose/g (Rattus norvegicus [16]) | Injected dose/g (Rattus norvegicus [18]) | Injected dose/g (Rattus norvegicus [24]) | Injected dose/g (Rattus norvegicus [25]) | Injected dose/g (Rattus norvegicus [28]) | Injected dose/g (Rattus norvegicus [29]) | Injected dose/g (Rattus norvegicus [31]) | Injected dose/g (Rattus norvegicus [32]) | Injected dose/g (Rattus norvegicus [34]) | further results
CCOC(=O)NCCOc1ccc(C(CC)C(CC)c2ccc(O)cc2)cc1 (stereo not drawn) | 5.3% | 6.5% | 2.1% | 7.8% | 2.1% | 1.3% | 0.81% | 6.2% | 5% | 1.3% | 1.1% | 1.6% | 2.4% | 3.5% | 2.5% | 5.1% | 2.9% | 8.5% | Tissue/Blood ratio (Rattus norvegicus [3]): 8; Tissue/Blood ratio (Rattus norvegicus [7]): 2.4; Tissue/Blood ratio (Rattus norvegicus [8]): 9; Tissue/Blood ratio (Rattus norvegicus [9]): 9.4; Tissue/Blood ratio (Rattus norvegicus [10]): 2.5; Tissue/Blood ratio (Rattus norvegicus [15]): 6.3; Tissue/Blood ratio (Rattus norvegicus [17]): 1.2; Tissue/Blood ratio (Rattus norvegicus [19]): 2.8; Tissue/Blood ratio (Rattus norvegicus [20]): 5.4; Tissue/Blood ratio (Rattus norvegicus [21]): 3.3; Tissue/Blood ratio (Rattus norvegicus [22]): 1.3; Tissue/Blood ratio (Rattus norvegicus [23]): 3.1; Tissue/Blood ratio (Rattus norvegicus [26]): 2.5; Tissue/Blood ratio (Rattus norvegicus [27]): 1.9; Tissue/Blood ratio (Rattus norvegicus [30]): 3; Tissue/Blood ratio (Rattus norvegicus [33]): 3.7
CCOC(=O)NC1CC[C@H]2[C@@H]3CCc4cc(O)ccc4[C@H]3CC[C@]12C (stereo partly drawn) | 21.6% | 14.3% | 5.1% | 12.8% | 3.1% | 1.3% | 0.9% | 7.8% | 4.5% | 3.2% | 1.6% | 3.6% | 2.3% | 7.4% | 6.5% | 6.1% | 4.2% | 9.4% | Ratio (Rattus norvegicus [35]): 18; Ratio (Rattus norvegicus [36]): 14.9; Ratio (Rattus norvegicus [7]): 3.7; Ratio (Rattus norvegicus [37]): 9.1; Ratio (Rattus norvegicus [38]): 9.1; Ratio (Rattus norvegicus [10]): 3.7; Ratio (Rattus norvegicus [39]): 5.5; Ratio (Rattus norvegicus [40]): 6.2; Ratio (Rattus norvegicus [41]): 1.4; Ratio (Rattus norvegicus [42]): 1.8; Ratio (Rattus norvegicus [43]): 2.8; Ratio (Rattus norvegicus [44]): 2.7; Ratio (Rattus norvegicus [45]): 9.4; Ratio (Rattus norvegicus [46]): 6; Ratio (Rattus norvegicus [47]): 4.8; Ratio (Rattus norvegicus [48]): 4.3
